Published values from different studies.
Protocols differ between the studies behind these lines. In brackets after ≈: the same amount, converted by molar mass.

O=C(C[C@@H](C(F)F)n1ccc(F)n1)N1CCC(O)(Cn2cnc3c(cnn3-c3ccc(F)cc3)c2=O)CC1
viability (CAPAN-1; cell growth or viability, SRB; 2.222 µM, 5 days): 19.8%

CCOC(=O)C1=C(CSC2=NCCS2)NC(=O)NC1c1cccc(OC)c1 (stereo not drawn)
IC50 (DPPH scavenging): 150 µM

CCCCCCCCC1NCCc2cc(O)c(O)cc21 (stereo not drawn)
IC50 (DPPH scavenging, absorbance; 30 min, dark): 65.3 µM

NCCCC(=O)Nc1ccccc1/N=c1\cc(-c2ccc3c(c2)OCO3)oc2ccccc12
inhibition (MCF7; cell growth or viability, CCK-8; 1 µM): 10.2%

CC(C)=CC1NCCc2cc(O)c(O)cc21 (stereo not drawn)
IC50 (DPPH scavenging, absorbance; 30 min, dark): 54.2 µM

CCOC(=O)C1=C(CCl)NC(=O)NC1c1cccc(C)c1 (stereo not drawn)
IC50 (DPPH scavenging): 70.7 µM

NCC(=O)Nc1ccccc1/N=c1\cc(-c2ccc3c(c2)OCCO3)oc2ccccc12
inhibition (MCF7; cell growth or viability, CCK-8; 1 µM): -1.21%

N#CC(=C1C=CC(=NOC(=O)OCc2ccccc2)C=C1)c1ccccc1
MIC (Candidozyma auris; microbial growth, broth dilution; 48 h): 64 µg/mL (≈ 180 µM)

N[C@@H](CO)C(=O)Nc1ccccc1/N=c1\cc(-c2ccc3c(c2)OCO3)oc2ccccc12
inhibition (MCF7; cell growth or viability, CCK-8; 1 µM): 16.3%

CCCCCCCCCCCCCCCCCC1NCCc2cc(O)c(O)cc21 (stereo not drawn)
IC50 (DPPH scavenging, absorbance; 30 min, dark): 34.8 µM

CCOC(=O)C1=C(CSC2=NCCS2)NC(=O)NC1c1cccc(C)c1 (stereo not drawn)
IC50 (DPPH scavenging): 224 µM

C=CC(=O)ON=C1C=CC(=C(C#N)c2ccccc2)C=C1
MFC (Candidozyma auris; microbial killing, broth dilution; 48 h): 16 µg/mL (≈ 57.9 µM)

CCOC(=O)C1=C(CSC2=NCCS2)NC(=O)NC1c1ccc(F)cc1 (stereo not drawn)
IC50 (DPPH scavenging): 157 µM

C#CCON=C1C=CC(=C(C#N)c2ccccc2)C=C1
MIC (Candidozyma auris; microbial growth, broth dilution; 48 h): 32 µg/mL (≈ 123 µM)

CCOC(=O)C1=C(CCl)NC(=O)NC1c1ccc(F)cc1 (stereo not drawn)
IC50 (DPPH scavenging): 246 µM

NCCC(=O)Nc1ccccc1/N=c1\cc(-c2ccc3c(c2)OCCO3)oc2cc(F)ccc12
inhibition (MCF7; cell growth or viability, CCK-8; 1 µM): -1.71%

Oc1cc2c(cc1O)C(Cc1ccccc1)NCC2 (stereo not drawn)
IC50 (DPPH scavenging, absorbance; 30 min, dark): 19.7 µM

CCOC(=O)C1=C(CCl)NC(=O)NC1c1ccc(OC)cc1 (stereo not drawn)
IC50 (DPPH scavenging): 150 µM

C#CCOC(=O)ON=C1C=CC(=C(C#N)c2ccccc2)C=C1
MIC (Candidozyma auris; microbial growth, broth dilution; 48 h): 16 µg/mL (≈ 52.6 µM)

COc1cc(C2NCCc3cc(O)c(O)cc32)ccc1O (stereo not drawn)
IC50 (DPPH scavenging, absorbance; 30 min, dark): 8.15 µM

CC(=O)ON=C1C=CC(=C(C#N)c2ccccc2)C=C1
MIC (Candidozyma auris; microbial growth, broth dilution; 48 h): 16 µg/mL (≈ 60.5 µM)

O=C1O[C@H]([C@@H](O)CO)C(O)=C1O
IC50 (DPPH scavenging): 88.4 µM

Oc1ccc(C2NCCc3cc(O)c(O)cc32)cc1O (stereo not drawn)
IC50 (DPPH scavenging, absorbance; 30 min, dark): 8.14 µM

NCC(=O)Nc1ccccc1/N=c1\cc(-c2ccc3c(c2)OCCO3)oc2cc(F)ccc12
inhibition (MCF7; cell growth or viability, CCK-8; 1 µM): -2.78%
